pEC50: −log10 of the molar value. Calls of active or inactive are those of the source.
Assays:
in vitro = details: human
[1] = Inhibition of HedgeHog pathway in mouse C3H10T1/2 cells assessed as inhibition of 20-(S)-hydroxysterol/22-(S)-hydroxysterol-induced osteoblastic differentiation after 72 hrs by alkaline phosphatase assay; details: C3H 10T1/2, 72 h
[2] = Oral bioavailability in CD1 mouse at 5 mg/kg; type: ADME, organism-based; details: in vivo
[3] = Oral bioavailability in Sprague-Dawley rat at 5 mg/kg; type: ADME, organism-based; details: in vivo
[4] = Oral bioavailability in Beagle dog at 4 mg/kg; type: ADME, organism-based, Canis lupus familiaris; details: in vivo
[5] = Oral bioavailability in cynomolgus monkey at 4 mg/kg; type: ADME, organism-based, Macaca fascicularis; details: in vivo
[6] = Plasma clearance in CD1 mouse at 1 mg/kg, iv; type: ADME, organism-based; set-up: dose 1 mg/kg, route intravenous
In short: (§1)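 Plasma sampled at 0.083-24 h (T_last 24 h), protein-precipitated with acetonitrile containing jervine internal standard, and quantified by LC/MS/MS. Parameters taken from the concentration-time profile.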

[7] = Plasma clearance in Sprague-Dawley rat at 1 mg/kg, iv; type: ADME, organism-based; set-up: dose 1 mg/kg, route intravenous
In short: as §1

[8] = Plasma clearance in Beagle dog at 1 mg/kg, iv; type: ADME, organism-based, Canis lupus familiaris; set-up: dose 1 mg/kg, route intravenous
In short: as §1

[9] = Plasma clearance in cynomolgus monkey at 1 mg/kg, iv; type: ADME, organism-based, Macaca fascicularis; set-up: dose 1 mg/kg, route intravenous
In short: as §1

[10] = Volume of distribution in CD1 mouse at 1 mg/kg, iv; type: ADME, organism-based; set-up: dose 1 mg/kg, route intravenous; details: in vivo
In short: as §1

[11] = Volume of distribution in Sprague-Dawley rat at 1 mg/kg, iv; type: ADME, organism-based; set-up: dose 1 mg/kg, route intravenous; details: in vivo
In short: as §1

[12] = Volume of distribution in Beagle dog at 1 mg/kg, iv; type: ADME, organism-based, Canis lupus familiaris; set-up: dose 1 mg/kg, route intravenous; details: in vivo
In short: as §1

[13] = Volume of distribution in cynomolgus monkey at 1 mg/kg, iv; type: ADME, organism-based, Macaca fascicularis; set-up: dose 1 mg/kg, route intravenous; details: in vivo
In short: as §1

[14] = Elimination half life in CD1 mouse at 1 mg/kg, iv; type: ADME, organism-based; set-up: dose 1 mg/kg, route intravenous; details: in vivo, read-out: beta t1/2 (converted)
In short: as §1

[15] = Elimination half life in Sprague-Dawley rat at 1 mg/kg, iv; type: ADME, organism-based; set-up: dose 1 mg/kg, route intravenous; details: in vivo, read-out: beta t1/2 (converted)
In short: as §1

[16] = Elimination half life in Beagle dog at 1 mg/kg, iv; type: ADME, organism-based, Canis lupus familiaris; set-up: dose 1 mg/kg, route intravenous; details: in vivo, read-out: beta t1/2 (converted)
In short: as §1

[17] = Elimination half life in cynomolgus monkey at 1 mg/kg, iv; type: ADME, organism-based, Macaca fascicularis; set-up: dose 1 mg/kg, route intravenous; details: in vivo, read-out: beta t1/2 (converted)
In short: as §1

[18] = Toxicity in po dosed Ptc+/- Hic+/- mouse B837Tx cells allografted NOD/SCID mouse assessed as maximum tolerated dose after 5 days; type: organism-based; details: in vivo
In short: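 Tumor-bearing immunocompromised mice received repeat oral dosing for 5 days. MTD was defined as the dose tolerated by all animals (N = 3).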

Mus musculus [19] = assay: Antitumor activity against Ptc+/- Hic+/- mouse B837Tx cells allografted in NOD/SCID mouse assessed as median time to unmeasurable tumor volume at 25 mg/kg, po administered daily for 21 days; type: functional, organism-based; set-up: dose 25 mg/kg
Mus musculus [20] = assay: Antitumor activity against Ptc+/- Hic+/- mouse B837Tx cells allografted in NOD/SCID mouse assessed as tumor-free interval on 21 days post treatment at 25 mg/kg, po administered daily for 21 days; type: functional, organism-based; set-up: dose 25 mg/kg
Mus musculus [21] = assay: Antitumor activity against Ptc+/- Hic+/- mouse B837Tx cells allografted in NOD/SCID mouse assessed as effect on recurrence rate on post treatment at 25 mg/kg, po administered daily for 21 days; type: functional, organism-based; set-up: dose 25 mg/kg
Mus musculus [22] = assay: Antitumor activity against Ptc+/- Hic+/- mouse B837Tx cells allografted in NOD/SCID mouse assessed as median time to unmeasurable tumor volume at 40 mg/kg, po administered daily for 21 days; type: functional
In short: (§2)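 NOD/SCID mice given 1 × 10^6 B837Tx cells in the right hind flank. Once tumors reached about 100-200 mm³, N=10/group were gavaged daily for 21 days. Vehicle: 30% (w/w) HPBCD in 0.1 M citrate phosphate buffer, pH 3, dosing solutions 5-10 mg/mL. Tumors measured in two perpendicular dimensions by caliper 3 times weekly. Regrowth monitored over a 21-day post-treatment phase.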

Mus musculus [23] = assay: Antitumor activity against Ptc+/- Hic+/- mouse B837Tx cells allografted in NOD/SCID mouse assessed as tumor-free interval on 21 days post treatment at 40 mg/kg, po administered daily for 21 days; type: functional
In short: as §2

Mus musculus [24] = assay: Antitumor activity against Ptc+/- Hic+/- mouse B837Tx cells allografted in NOD/SCID mouse assessed as effect on recurrence rate on post treatment at 40 mg/kg, po administered daily for 21 days; type: functional, organism-based; set-up: dose 40 mg/kg
In short: as §2

Structure (SMILES) | half-life at 0.5 µM (in vitro; liver microsomes) | pEC50 [1] | half-life at 0.5 µM (in vitro; microsomes) | also measured
CC1=C2C[C@H]3[C@@H](CC[C@@H]4Cc5nn(C)cc5C[C@@]43C)[C@@H]2CC[C@@]2(C1)O[C@@H]1C[C@H](C)CN[C@H]1[C@H]2C | 0.583 h | 7.27 |  | 
CC1=C2C[C@H]3[C@@H](CC[C@@H]4C[C@@H](O)CC[C@@]43C)[C@@H]2CC[C@@]2(C1)O[C@@H]1C[C@H](C)CN[C@H]1[C@H]2C | 0.333 h | 7.64 |  | 
CC1=C2C[C@H]3[C@@H](CC[C@@H]4Cc5[nH][nH]c(=O)c5C[C@@]43C)[C@@H]2CC[C@@]2(C1)O[C@@H]1C[C@H](C)CN[C@H]1[C@H]2C | 1.67 h | 6.77 |  | 
CO[C@H]1CC[C@@]2(C)[C@H](CC[C@H]3[C@@H]4CC[C@@]5(CC(C)=C4C[C@@H]32)O[C@@H]2C[C@H](C)CN[C@H]2[C@H]5C)C1 |  | 6.31 | > 3.33 h | 
CC1=C2C[C@H]3[C@@H](CC[C@@H]4Cc5nonc5C[C@@]43C)[C@@H]2CC[C@@]2(C1)O[C@@H]1C[C@H](C)CN[C@H]1[C@H]2C | 0.133 h | 6.64 |  | 
CC(=O)N[C@H]1CC[C@@]2(C)[C@H](CC[C@H]3[C@@H]4CC[C@@]5(CC(C)=C4C[C@@H]32)O[C@@H]2C[C@H](C)CN[C@H]2[C@H]5C)C1 |  | 6.52 | 1 h | 
CC1=C2C[C@H]3[C@@H](CCC4=CC(=O)CC[C@@]43C)[C@@H]2CC[C@@]2(C1)O[C@@H]1C[C@H](C)CN[C@H]1[C@H]2C |  | 6.52 | 1.25 h | bioavailability [2]: 79%; bioavailability [3]: 13%; bioavailability [4]: 7%; bioavailability [5]: 69%; clearance [6]: 60 mL/min/kg; clearance [7]: 207 mL/min/kg; clearance [8]: 78.3 mL/min/kg; clearance [9]: 103 mL/min/kg; Vd [10]: 18 L/kg; Vd [11]: 28 L/kg; Vd [12]: 13.9 L/kg; Vd [13]: 21.3 L/kg; half-life [14]: 3.5 h; half-life [15]: 1.7 h; half-life [16]: 2.2 h; half-life [17]: 2.4 h; MTD at 120 h [18]: 25 mg/kg; Activity (Mus musculus [19]): inactive; Activity (Mus musculus [20]): inactive; Activity (Mus musculus [21]): inactive
CO/N=C1\CC[C@@]2(C)[C@H](CC[C@H]3[C@@H]4CC[C@@]5(CC(C)=C4C[C@@H]32)O[C@@H]2C[C@H](C)CN[C@H]2[C@H]5C)C1 | 0.917 h | 6.80 |  | 
CC1=C2C[C@H]3[C@@H](CC[C@@H]4C[C@@H](n5ccnn5)CC[C@@]43C)[C@@H]2CC[C@@]2(C1)O[C@@H]1C[C@H](C)CN[C@H]1[C@H]2C | 1.17 h | 6.89 |  | 
CC1=C2C[C@H]3[C@@H](CC[C@@H]4C[C@H](n5ccnn5)CC[C@@]43C)[C@@H]2CC[C@@]2(C1)O[C@@H]1C[C@H](C)CN[C@H]1[C@H]2C | 0.667 h | 7.62 |  | 
CC1=C2C[C@H]3[C@@H](CC=C4C[C@@H](O)CC[C@@]43C)[C@@H]2CC[C@]12O[C@@H]1C[C@H](C)CN[C@H]1[C@H]2C |  |  |  | Activity (Mus musculus [22]): inactive; Activity (Mus musculus [23]): inactive; Activity (Mus musculus [24]): inactive
CC1=C2C[C@H]3[C@@H](CC[C@@H]4C[C@H](N)CC[C@@]43C)[C@@H]2CC[C@@]2(C1)O[C@@H]1C[C@H](C)CN[C@H]1[C@H]2C |  | < 6.00 |  | 
CC1=C2C[C@H]3[C@@H](CC[C@@H]4Cc5nn(S(=O)(=O)c6ccc(C)cc6)cc5C[C@@]43C)[C@@H]2CC[C@@]2(C1)O[C@@H]1C[C@H](C)CN[C@H]1[C@H]2C | 1.08 h | 6.05 |  | 
CC1=C2C[C@H]3[C@@H](CC[C@@H]4Cc5n[nH]c(C(F)(F)F)c5C[C@@]43C)[C@@H]2CC[C@@]2(C1)O[C@@H]1C[C@H](C)CN[C@H]1[C@H]2C | 3.33 h | 6.77 |  | 
CC1=C2C[C@H]3[C@@H](CC[C@H]4CC(=O)CC[C@@]43C)[C@@H]2CC[C@@]2(C1)O[C@@H]1C[C@H](C)CN[C@H]1[C@H]2C |  | 6.40 | 1.25 h | 
CC1=C2C[C@H]3[C@@H](CC[C@@H]4c5c[nH]nc5CC[C@@]43C)[C@@H]2CC[C@@]2(C1)O[C@@H]1C[C@H](C)CN[C@H]1[C@H]2C |  | 6.66 | 0.45 h | 
CC1=C2C[C@H]3[C@@H](CC[C@@H]4CN(C)C(=O)CC[C@@]43C)[C@@H]2CC[C@@]2(C1)O[C@@H]1C[C@H](C)CN[C@H]1[C@H]2C |  | 7.40 | 0.767 h | 
CC(=O)N[C@@H]1CC[C@@]2(C)[C@H](CC[C@H]3[C@@H]4CC[C@@]5(CC(C)=C4C[C@@H]32)O[C@@H]2C[C@H](C)CN[C@H]2[C@H]5C)C1 |  | 7.77 | 1.08 h | 
CC1=C2C[C@H]3[C@@H](CC[C@@H]4Cc5nc(C)sc5C[C@@]43C)[C@@H]2CC[C@@]2(C1)O[C@@H]1C[C@H](C)CN[C@H]1[C@H]2C | 1.67 h | 6.57 |  | 
CC1=C2C[C@H]3[C@@H](CC[C@@H]4C[C@@H](NS(C)(=O)=O)CC[C@@]43C)[C@@H]2CC[C@@]2(C1)O[C@@H]1C[C@H](C)CN[C@H]1[C@H]2C |  | 7.05 | 0.5 h | 
CC1=C2C[C@H]3[C@@H](CC[C@@H]4Cc5nn(S(C)(=O)=O)cc5C[C@@]43C)[C@@H]2CC[C@@]2(C1)O[C@@H]1C[C@H](C)CN[C@H]1[C@H]2C | 3 h | 6.85 |  | 
CC1=C2C[C@H]3[C@@H](CC[C@@H]4CCCC[C@@]43C)[C@@H]2CC[C@@]2(C1)O[C@@H]1C[C@H](C)CN[C@H]1[C@H]2C |  | 6.12 |  | 
CC1=C2C[C@H]3[C@@H](CC[C@@H]4Cc5nocc5C[C@@]43C)[C@@H]2CC[C@@]2(C1)O[C@@H]1C[C@H](C)CN[C@H]1[C@H]2C |  | 7.21 | 0.133 h | 
CO[C@@H]1CC[C@@]2(C)[C@H](CC[C@H]3[C@@H]4CC[C@@]5(CC(C)=C4C[C@@H]32)O[C@@H]2C[C@H](C)CN[C@H]2[C@H]5C)C1 |  | 6.74 | 0.333 h | 
CC1=C2C[C@H]3[C@@H](CC[C@@H]4C/C(=N/O)CC[C@@]43C)[C@@H]2CC[C@@]2(C1)O[C@@H]1C[C@H](C)CN[C@H]1[C@H]2C |  | 7.82 | 0.75 h | 
CC1=C2C[C@H]3[C@@H](CC[C@@H]4C[C@@H](N)CC[C@@]43C)[C@@H]2CC[C@@]2(C1)O[C@@H]1C[C@H](C)CN[C@H]1[C@H]2C |  | < 6.00 |  | 
CC1=C2C[C@H]3[C@@H](CC[C@@H]4CC(=O)CC[C@@]43C)[C@@H]2CC[C@@]2(C1)O[C@@H]1C[C@H](C)CN[C@H]1[C@H]2C |  | 7.89 | 1.17 h | 
CC1=C2C[C@H]3[C@@H](CC[C@@H]4C[C@H](O)CC[C@@]43C)[C@@H]2CC[C@@]2(C1)O[C@@H]1C[C@H](C)CN[C@H]1[C@H]2C | 0.667 h | 8.05 |  | 
